Source: ChEMBL document CHEMBL1151419, “Antimicrobial effect of halocidin-derived peptide in a mouse model of Listeria infection” (Antimicrob Agents Chemother, 2007)
Converted amounts (≈) assume the structure as drawn. The source made the active and inactive calls. The calls are words filed in the database; no cut-off is given here. Bridge positions count the residues as written; N and C are the ends. Peptide text beside a SMILES is read from it. I, II: the chains in the order shown.

What was measured:
Listeria monocytogenes [1] = test: Antimicrobial activity against Listeria monocytogenes ATCC 19111 infected in BALB/c mouse assessed as survival of mouse at 4 mg/kg, iv administered immediately after bacterial challenge measured after 15 days; assay type: functional; settings: ATCC 19111, 360 h
Outline: (§1)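 L. monocytogenes grown 18 h at 37°C in brain heart infusion broth and frozen at –80°C; viability checked by plating. Mice infected via tail vein with 2 x 10^5 bacteria each. A single 4 mg/kg i.v. dose in 100 µl PBS was given immediately or 2 h after infection; PBS vehicle controls. Ten mice per group; survivors counted daily for 15 days.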

Listeria monocytogenes [2] = test: Antimicrobial activity against Listeria monocytogenes ATCC 19111 after 18 hrs by broth microdilution assay; assay type: functional; settings: ATCC 19111, 18 h
Outline: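 Bacteria were grown overnight to stationary phase in Mueller-Hinton broth at 37°C and diluted to 2 x 10^5 CFU/ml. Line 3 used MHB plus 150 mM NaCl. Peptide stock (640 µg/ml in 0.01% acetic acid) was twofold serially diluted to 10 µg/ml, and 11 µl was added per 100 µl of cells. Turbidity was read after 18 h at 37°C; MIC was the minimum concentration visibly inhibiting growth.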

Listeria monocytogenes [3] = test: Antibacterial activity against Listeria monocytogenes ATCC 19111 in assay tube containing mixture of erythrocyte/Listeria monocytogenes cells assessed as logarithmic reduction in CFU after 30 mins; assay type: functional
Outline: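 Washed mid-log L. monocytogenes (final 1 x 10^5 CFU/ml) was mixed with human blood cells (final 5 x 10^8 cells/ml) and peptide (final 40 µg/ml) in PBS at 37°C. A peptide-free control was included. At 10, 20 and 30 min, aliquots were plated on TSA and colonies counted after overnight growth. Blood cells were counted by hemocytometer under light microscopy.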

[4] = Stability in human serum assessed as half life at 1 mg/ml; assay type: ADME, cell-free
Listeria monocytogenes [5] = test: Antimicrobial activity against Listeria monocytogenes ATCC 19111 infected in BALB/c mouse assessed as reduction in number of recovered CFU in liver at 100 ug, iv measured after 3 days; assay type: functional, organism-based
Outline: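 Mice were infected i.v. with L. monocytogenes and immediately given 100 µg peptide in 100 µl PBS i.v.; PBS alone served as control. On days 1 and 3, liver and spleen were homogenized in PBS/0.1% BSA, serially diluted, and plated on TSA with 5% sheep blood. Colonies were counted after 18 h at 37°C. Three independent experiments; mean ± SD.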

Listeria monocytogenes [6] = test: Antimicrobial activity against Listeria monocytogenes ATCC 19111 infected in BALB/c mouse assessed as survival of mouse at 4 mg/kg, iv administered 2 hrs after bacterial challenge measured after 15 days; assay type: functional; outline: as §1
[7] = Stability in human serum assessed as drug remaining at 1 mg/ml after 8 hrs; assay type: ADME, cell-free; settings: read-out: Stability
Outline: (§2)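 At 0, 2, 4 and 8 h, 200-µl aliquots were quenched with 20 µl of 1% TFA, held 10 min at 4°C, and centrifuged. Remaining peptide was quantified by HPLC peak area relative to the unincubated sample. Triplicate runs.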

[8] = Toxicity in human erythrocytes assessed as hemolysis at 25 ug/ml relative to Triton X-100; assay type: cell-based, Erythrocyte; settings: read-out: Activity
Outline: (§3)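 Peptide (20 µl) was mixed with 180 µl of a 2.5% (vol/vol) human RBC suspension in PBS and incubated 30 min at 37°C. PBS was added and samples centrifuged 3 min at 10,000 x g; supernatant A540 was read. Hemolysis was expressed relative to a peptide-free PBS blank and 1% Triton X-100 as 100%.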

Liver = test: Drug penetration in BALB/c mouse liver infected with CFSE-labeled Listeria monocytogenes ATCC 19111 at 200 ug, iv by laser scanning confocal microscopy; assay type: ADME, organism-based; settings: in vivo
Outline: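 Listeria was labeled with 5 µM CFSE for 20 min at 37°C in darkness and washed. Mice received 4 x 10^8 cells by tail vein, then immediately 200 µg peptide in 100 µl PBS i.v., or PBS only. Livers were taken 10 min later. Frozen 6-µm sections were stained with cross-reacting rabbit anti-18Hc antiserum (1:200) and Cy3 goat anti-rabbit IgG, then imaged by laser scanning confocal microscopy.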

Staphylococcus aureus = test: Antimicrobial activity against methicillin-resistant Staphylococcus aureus CCARM 3695 after 18 hrs by broth microdilution assay; assay type: functional; settings: CCARM 3695, 18 h
Outline: (§4)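 Broth microdilution (modified CLSI). Overnight stationary-phase Mueller-Hinton broth cultures diluted to 2 x 10^5 CFU/ml final. Peptide serially twofold diluted in 0.01% acetic acid (stock series 640 down to 10 µg/ml); 11 µl added to 100 µl of bacteria. After 18 h at 37°C, MIC taken as the lowest concentration preventing visible turbidity.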

Listeria monocytogenes [9] = test: Antimicrobial activity against Listeria monocytogenes ATCC 19111 infected in BALB/c mouse at 4 mg/kg, iv in presence of increasing concentration of pustulan; assay type: functional, organism-based; set-up: dose 4 mg/kg
Enterococcus faecium = test: Antimicrobial activity against vancomycin-resistant Enterococcus faecium CCARM 5029 after 18 hrs by broth microdilution assay; assay type: functional; settings: CCARM 5029, 18 h; outline: as §4
[10] = Stability in human serum assessed as drug remaining at 1 mg/ml after 4 hrs; assay type: ADME, cell-free; settings: read-out: Stability; outline: as §2
[11] = Toxicity in human erythrocytes assessed as hemolysis at 100 ug/ml relative to Triton X-100; assay type: cell-based, Erythrocyte; settings: read-out: Activity; outline: as §3

CC(C)C[C@H](NC(=O)CNC(=O)[C@H](Cc1cnc[nH]1)NC(=O)[C@H](Cc1cnc[nH]1)NC(=O)[C@H](CC(C)C)NC(=O)[C@H](CC(C)C)NC(=O)[C@H](C)N)C(=O)N[C@@H](CC(N)=O)C(=O)N[C@@H](CSSC[C@H](NC(=O)[C@H](CC(N)=O)NC(=O)[C@H](CC(C)C)NC(=O)CNC(=O)[C@H](Cc1cnc[nH]1)NC(=O)[C@H](Cc1cnc[nH]1)NC(=O)[C@H](CC(C)C)NC(=O)[C@H](CC(C)C)NC(=O)[C@H](C)NC(=O)[C@H](CC(N)=O)NC(=O)[C@H](CC(C)C)NC(=O)[C@H](Cc1c[nH]c2ccccc12)NC(=O)[C@@H](N)CCCCN)C(=O)N[C@@H](C)C(=O)N[C@@H](CCCCN)C(=O)NCC(=O)N[C@H](C(=O)N[C@@H](CC(C)C)C(=O)N[C@@H](C)C(=O)O)C(C)C)C(=O)N[C@@H](C)C(=O)N[C@@H](CCCCN)C(=O)NCC(=O)N[C@H](C(=O)N[C@@H](CC(C)C)C(=O)N[C@@H](C)C(=O)O)C(C)C (I: H-KWLNALLHHGLNCAKGVLA-OH / II: H-ALLHHGLNCAKGVLA-OH; disulfide I:13-II:9)
survival at 4 mg/kg (Listeria monocytogenes [1]): 90% | MIC (Listeria monocytogenes [2]): 4 µg/mL (≈ 1.12 µM) | Activity (Listeria monocytogenes [3]): 3 | half-life at 1 mg/ml [4]: 6 h | Activity (Listeria monocytogenes [5]): Active | survival at 4 mg/kg (Listeria monocytogenes [6]): 50% | remaining at 8 h, 1 mg/ml [7]: 39% | hemolysis at 25 ug/ml [8]: 2.3% | Activity (Liver): Active | MIC (Staphylococcus aureus): 8 µg/mL (≈ 2.24 µM) | Activity (Listeria monocytogenes [9]): Active | MIC (Enterococcus faecium): 8 µg/mL (≈ 2.24 µM) | remaining at 4 h, 1 mg/ml [10]: > 70% | hemolysis at 100 ug/ml [11]: 8.5%
